Source: paper PMC2865690 (ChemMedChem, 2009)

Experiments:
mGluR5 [1] = test: mGluR5 potentiation; assay type: cell-based; conditions: read-out: Potentiator EC50; at an EC20 concentration of glutamate; average of at least three determinations
Method in brief: (§1)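 Calcium fluorescence recorded continuously on mGluR5. Test compound added alone at t = 4 s, then an EC20 concentration of glutamate added 140 s later. Agonism is read from the response to compound alone; potentiation from the response to EC20 glutamate. Full concentration-response curves, up to 30 μM, give EC50s.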

mGluR5 [2] = test: Fold-shift assay of the glutamate concentration-response curve; assay type: cell-based; conditions: 1 μM compound; leftward shift
mGluR5 [3] = test: mGluR5 allosteric agonist activity, compound alone without glutamate; assay type: cell-based
Method in brief: as §1

[4] = cited from earlier work

O=C(c1ccc(F)cc1)N1CCCC(c2nc(-c3ccc(F)cc3)no2)C1 (stereo not drawn) [16a]
EC50 (mGluR5 [1]): 1680 ± 3620 nM

O=C(c1ccc(F)cc1)N1CCC[C@H](c2nc(-c3ccc(F)cc3)no2)C1 [ADX-47273]
Fold shift of the glutamate CRC (mGluR5 [2]): 9 fold | EC50 (mGluR5 [1]): 168 ± 28 nM | Allosteric agonist % Glu Max (mGluR5 [3]): 65% | EC50 (mGluR5 [3]; read-out: Allosteric agonist EC50, absence of an EC20 of glutamate): 9500 nM

N#Cc1cccc(C(=O)Nc2cc(-c3ccccc3)nn2-c2ccccc2)c1 [CDPPB]
Solubility in most vehicles [4]: poor solubility
